Screening results as filed in PubChem.
Vif imaging = HIV Vif inhibition; inhibition, % at 7.49 µM; HEK293T cells, Vif self-association by quenched fluorescence, imaging, 24 h; AID 602346; 0.35% of 340,000 active; in the data active = inhibition above about 50%, passing the limit was not always enough; inconclusive = no clear call, values can overlap the other calls; inactive = below about 31%
SR-BI DiI-HDL act = enhances SR-BI lipid uptake from DiI-HDL; CHO ldlA[mSR-BI] cells, DiI-HDL uptake fluorescence, 3 h; 100 = double the neutral-control signal; activation, % at 12.5 µM; 0.096% of 320,000 active;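 active = mean replicate activation of at least 60% and every replicate at or above 60%; inconclusive = mean or all-replicate condition met, but not both; inactive = mean below 60% and not all replicates reaching 60%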;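 note: 0% = median plate neutral-control signal and 100% = twice that signal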
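Assay system: LDL receptor-deficient CHO ldlA cells overexpressing murine SR-BI / Medium: BSA-supplemented, HEPES-buffered Ham's F12, pH 7.4 / Probe or stimulus: DiI-labelled HDL at 10 µg/mL final / Timing: compound with DiI-HDL co-incubation, 3 h at 37 °C / Technique: bottom-read cell fluorescence after medium removal, ex 550/em 595 nm / Measure: HDL uptake via cellular fluorescence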
PKA-R1A act = PKA-R1A complex activation; P00514+P68181; PKA-R1A dissociation, Cy5-IP20 fluorescence polarization; scaled: DMSO 0%, 113 µM cGMP 100%; activation, % at 11.4 µM; 0.083% of 340,000 active;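 active = percent activation above the mean of all tested compounds plus 3 SD, cut at about 19% in these data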;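 note: higher means more PKAc released from R1A so a rise in polarization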
PKA-R2B activ = activators of human PKA-R2B complex; PKA-R2B holoenzyme dissociation, Cy5-IP20 fluorescence polarization; R2B truncated from residue 108, S112A mutant; 0% DMSO only, 100% 113 µM cGMP; activation, % at 11.4 µM; 0.079% of 340,000 active;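 active = activation above a cutoff set at the mean over all compounds plus 3 SD, cut at about 18% in these data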;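 note: higher means more holoenzyme dissociation and a rise in polarization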
SR-BI HDL uptake = inhibitors of mouse SR-BI mediated HDL lipid uptake; Q61009; ldlA[mSR-BI] CHO cells, DiI-HDL uptake fluorescence, 3 h; inhibition, % at 12.5 µM; 0.96% of 320,000 active; AID 488896;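 active = mean replicate inhibition of at least 70% and a set share of replicates each scoring 70 or more; inconclusive = meets just one of the two criteria; inactive = fails both criteria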;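 note: 0% = median of neutral control wells and 100% = median of positive control wells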
Target sequence (Q61009 whole entry, looked up): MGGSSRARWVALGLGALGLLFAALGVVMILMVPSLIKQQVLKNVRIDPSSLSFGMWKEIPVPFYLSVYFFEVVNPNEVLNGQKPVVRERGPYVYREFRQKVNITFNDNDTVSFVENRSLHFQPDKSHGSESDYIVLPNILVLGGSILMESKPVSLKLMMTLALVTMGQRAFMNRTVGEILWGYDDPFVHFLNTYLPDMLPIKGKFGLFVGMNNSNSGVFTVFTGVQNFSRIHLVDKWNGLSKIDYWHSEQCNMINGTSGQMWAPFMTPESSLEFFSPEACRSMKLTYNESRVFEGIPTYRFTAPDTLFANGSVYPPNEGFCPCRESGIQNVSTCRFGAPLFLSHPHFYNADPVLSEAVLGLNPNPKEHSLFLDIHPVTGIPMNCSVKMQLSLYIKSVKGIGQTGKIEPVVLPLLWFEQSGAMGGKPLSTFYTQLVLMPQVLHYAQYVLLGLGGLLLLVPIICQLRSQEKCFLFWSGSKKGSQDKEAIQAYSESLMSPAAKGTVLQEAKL
* marks the source's active call; other numbers are inactive results; ? = inconclusive; · = no result shown. Most compounds without a hit are left out; they make up all but 1.4% or so of the library.

SMILES | Vif imaging | SR-BI DiI-HDL act | PKA-R1A act | PKA-R2B activ | SR-BI HDL uptake
Cc1c(S(=O)(=O)N(C)C2CCCCC2)c(=O)n(C)c(=O)n1C | 7.4 | -14.0 | -1.1 | -3.5 | 14.0
COc1cccc(N2CCN(C(=O)c3ccc(CS(=O)c4ccc(Cl)cc4)o3)CC2)c1 (centres undefined) | 1.5 | 9.8 | -2.8 | -1.5 | -9.8
Cn1c(=O)c2c(nc(NCC3CCCC(CN)C3)n2Cc2ccc(Cl)cc2Cl)n(C)c1=O (centres undefined) | 51.2* | 3.5 | -7.4 | 2.2 | -3.5
O=C(/C=C\c1ccc(-c2cccc([N+](=O)[O-])c2)o1)N1CCOCC1 | -10.4 | -16.5 | -6.1 | -6.8 | 16.5
CC(NC(=O)/C(C#N)=C/c1ccc(C(=O)O)cc1)c1ccccc1 (centres undefined) | 1.0 | 15.3 | -4.9 | -4.4 | -15.3
CCOc1ccc(Cl)cc1-c1cc(C(=O)Nc2ccc(C(C)C)cc2)[nH]n1 | -1.2 | · | · | · | ·
COc1ccc(C(=O)NN/C=C/C(=O)c2ccc(Br)cc2)cc1 | -4.7 | · | -10.1 | -17.8 | ·
S=c1[nH]ccn1-c1cccc(Cl)c1Cl | 52.4* | -5.7 | -10.9 | -5.1 | 5.7
CCCCCCCCNCCS(=O)(=O)NCCCCCCCC | 6.6 | -7.3 | -1.9 | -12.1 | 7.3
COc1ccc(N=c2oc3cc(O)ccc3cc2C(=O)Nc2ccccn2)cc1OC | -17.4 | -71.5 | -0.8 | -3.0 | 71.5*
COc1cc2ccccc2cc1C(=O)NC1CCC(C)CC1 (centres undefined) | -2.0 | -70.7 | -1.5 | -10.2 | 70.7*
OC(c1ccccc1)C(NCCNCc1ccccc1)c1ccccc1 (centres undefined) | ? | 15.0 | -6.5 | -0.8 | -15.0
Cc1ccc(-c2cc(C(=O)N/N=C\c3cnn(C)c3C)c3ccccc3n2)cc1C | -8.3 | -96.1 | -12.7 | 0.7 | 96.1*
O=C(Nc1cccc(-c2csc(Nc3ccccc3)n2)c1)c1ccccc1 | -10.7 | -76.9 | 0.2 | -1.2 | 76.9*
O=C(Cn1ccc([N+](=O)[O-])n1)NCc1ccccc1 | -0.5 | 7.8 | 15.5 | 10.5 | -7.8
COc1ccc(-c2cc(C(=O)OCC(=O)NC3CC3)c3ccccc3n2)cc1 | -7.9 | -33.6 | 0.6 | -5.1 | 33.6
Cc1ccccc1Nc1c(C)c(C)nc2ncnn12 | 142.7* | 4.4 | 1.4 | 4.0 | -4.4
Cc1ccsc1/C=N/NC(=O)c1nnn(-c2nonc2N)c1-c1ccccc1 | ? | -52.0 | -19.4 | -3.5 | 52.0
O=C(N/N=C/c1ccccc1OCc1ccccc1)c1cccs1 | -0.1 | -75.6 | -11.9 | -10.1 | 75.6*
C=CCOC(=O)C1=C(C)NC(=S)NC1c1cccs1 (centres undefined) | 7.0 | -77.6 | 3.8 | 9.3 | 77.6*
COC1=C(Br)C(=O)c2ncccc2C1=O | -1.7 | 1.2 | 3.4 | 4.9 | -1.2
O=C(Nc1ccc(NC(=O)c2ccco2)c(Cl)c1)c1ccccc1 | 0.8 | -30.3 | -3.6 | 4.6 | 30.3
Cc1ccc(C(C)C)c(OCc2ccc(C(=O)N/N=C/c3ccc(O)cc3O)cc2)c1 | 11.4 | -129.4 | -2.6 | 5.1 | 129.4*
CCOC(=O)c1cccc(NC(=O)CCS(=O)(=O)c2cccc3nsnc23)c1 | 0.6 | -23.0 | -3.1 | -3.7 | 23.0
COc1ccc(NC(=O)Cc2csc(NC(=O)Nc3ccccc3OC)n2)cc1 | -5.2 | · | -10.7 | -13.6 | ·
SMILES | Vif imaging | SR-BI DiI-HDL act | PKA-R1A act | PKA-R2B activ | SR-BI HDL uptake
CCCCCCCCCCOC(=O)Cn1c(COc2ccccc2C)[n+](C)c2ccccc21 | 2.7 | 20.5 | -4.4 | 3.9 | -20.5
O=C(CCSCCC(=O)NN=Cc1ccc(F)cc1)NN=Cc1ccc(F)cc1 | 8.8 | -81.8 | -4.2 | -3.0 | 81.8*
Cc1cc(NC(=O)CSc2nc3ccccc3c(=O)n2-c2ccccc2)no1 | 54.9* | -2.7 | -12.8 | -15.4 | 2.7
CCOc1ccc(NC(=O)CN(C)C(=O)Cc2ccc3c(c2)OCCO3)cc1OCC | 3.6 | · | 8.3 | 1.9 | ·
O=C(NC(=S)Nc1nc2c(s1)CCCC2)c1ccc(C(=O)c2ccccc2)cc1 | -1.5 | -76.4 | -12.7 | -8.5 | 76.4*
CCOC(=O)N1CCC(NC(=O)C2CCN(C(=O)c3cc4oc(C)cc4n3Cc3c(F)cccc3Cl)CC2)CC1 | -16.0 | -30.8 | 1.7 | -11.3 | 30.8
CCCCNC(=O)c1cc2nc3c(c(C(F)(F)F)n2n1)CCc1ccccc1-3 | -3.1 | -28.2 | 5.6 | -1.9 | 28.2
CCOC(=O)C1(C)CCN1C(=O)c1ccc(N(C)C)cc1 (centres undefined) | 7.0 | · | · | · | ·
Cc1onc(-c2ccccc2Cl)c1C(=O)N1CCCC1 | 1.0 | 3.5 | 6.4 | 0.1 | -3.5
O=C1NC(Cc2ccc(O)cc2)c2nc3cc(F)ccc3c(=O)n2-c2cc3ccccc3cc21 (centres undefined) | 8.9 | · | -4.0 | -1.9 | ·
C/C(=N\NC(=O)c1c([N+](=O)[O-])c(C)nn1C)c1ccc(NC(=O)C2CCCC2)cc1 | 64.2* | -19.2 | -1.8 | -13.6 | 19.2
Cc1ccccc1CN1CCCC(C(=O)Nc2ccccc2Oc2cccnc2)C1 (centres undefined) | -3.8 | 13.8 | -17.1 | 0.3 | -13.8
O=C(COC(=O)/C=C/C(=O)OCC(=O)Nc1ccccc1F)Nc1ccccc1F | 79.4* | · | -18.9 | -15.6 | ·
COc1ccc(N(CC(=O)NCCSc2ccccn2)S(=O)(=O)c2ccc(C)cc2)cc1OC | -1.8 | 28.8 | 14.7 | 4.3 | -28.8
CCOC(=O)N1CCN(S(=O)(=O)c2ccc(C(=O)NNc3nc4cc(C)cc(C)c4s3)cc2)CC1 | -0.3 | -120.8 | -2.3 | 4.9 | 120.8*
CC1=CC(C)(C)N2C(=O)C3(NCCc4c3[nH]c3ccccc43)c3cc(C)cc1c32 (centres undefined) | 11.8 | -87.6 | 6.9 | -4.8 | 87.6*
Cc1cc(C(=O)Nc2nc3ccc(S(C)(=O)=O)cc3s2)c(C)o1 | 15.2 | -81.7 | 0.7 | 7.3 | 81.7*
CC(=O)Nc1ccc(NC(=O)c2cc(-c3ccccc3)nc3ccccc23)cc1 | 2.7 | -75.2 | -5.9 | 1.6 | 75.2*
Cc1cccc(NC(=O)c2sc3nc(C)nc(N4CCOCC4)c3c2C)c1 | · | · | -11.5 | 12.8 | ·
O=C(NCc1ccccc1)c1cc(C2CCCCN2C(=O)c2ccccc2)on1 (centres undefined) | -5.5 | · | · | · | ·
CCc1nc2ccc(C(=O)NCCC(C)C)cn2c1N(CC)CCOC | 9.6 | · | · | · | ·
Cc1ccc(NC(=S)NC(=O)CC2CC(C)(C)OC2=O)cc1 (centres undefined) | -11.8 | 30.6 | 0.4 | 6.3 | -30.6
CC(C)(C)C1CCc2c(sc(NC(=O)C3CCCO3)c2C(N)=O)C1 (centres undefined) | -8.7 | -78.4 | -6.0 | -2.1 | 78.4*
CCOC(=O)N1CCN(S(=O)(=O)c2ccc(C(=O)NNc3nc4ccc(Cl)cc4s3)cc2)CC1 | -3.3 | -128.3 | -7.1 | -12.2 | 128.2*
Cc1ccc(S(=O)(=O)Nc2c(C)nc3nc(C)[nH]n3c2=O)c(C)c1 | 63.8* | · | -11.1 | -1.6 | ·
